Source: PubChem (several laboratories)
TDP2 absorb = TDP2 (human) inhibition, absorbance primary screen. O95551. AID 720702. recombinant TDP2, T5PNP hydrolysis, p-nitrophenol absorbance 415 nm. inhibition, % at 12.8 µM. hit rate 0.34% among 370,000;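 active = inhibition above the mean of all tested compounds plus 3 SD, set per campaign, cut at about 25% in these data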
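Material: recombinant human TDP2; quantity: TDP2 enzyme at 120 nM final; medium: Tris-HCl pH 7.5 with MgCl2; compound: single concentration, 12.8 µM nominal, with 1% DMSO; incubation: 2 h enzyme incubation at 37 °C; signal: epi absorbance; measure: percent inhibition; benchmarks: high control without enzyme, low control DMSO plus TDP2; repeats: singlicate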
GSTO1 inh = GSTO1 inhibition, counter-screen for RBBP9 inhibitors; inhibition, % at 5.96 µM; P78417; recombinant GSTO1, activity-based probe fluorescence polarization; hit rate 1.1% among 300,000;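 active = inhibition above the campaign mean inhibition plus 3 SD, cut at about 35% in these data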
HKDC1 inh = inhibitors of human hexokinase HKDC1; recombinant HKDC1, G6PDH/diaphorase resazurin coupled fluorescence; AID 493160; hit rate 0.16% among 340,000; inhibition, % at 20 µM; Q2TB90;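 active = inhibition above about 35% when tested at 20 µM, limit read from the data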
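Incubation: 90 min at room temperature in dark / Material: recombinant HKDC1 (HK5) hexokinase enzyme, produced in-house / Quantity: enzyme 5 µg/mL final / Compound: one dose of 20 µM, 1% DMSO / Reagent: glucose and ATP substrates / Buffer or medium: Tris pH 8.0 buffer with MgCl2, Tween-20, BSA, BME / Technique: resorufin fluorescence at 613 nm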
UCH37 DUB inh = human UCH37 deubiquitinating enzyme inhibition; Q9Y5K5; purified proteasome/UCH37, Ub-AMC cleavage fluorescence; inhibition, % (test concentration not listed); hit rate 0.33% among 330,000; AID 588478;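 active = mean inhibition over replicate wells above about 20%, limit read from the data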
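Schedule: 30 min plus 25 min, room temperature / Material: human UCH37 within purified proteasomes / Technique: AMC fluorescence intensity at 355/460 nm / Buffer or medium: pH 7.4 Tris-HCl (50 mM) with ovalbumin, ATP-MgCl2, DTT / Controls: wells without proteasome as full block, compound-free enzyme plus substrate as uninhibited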
Fh CTSL1 inh = cathepsin L1 inhibition, PFM18AAP counter-screen; recombinant F. hepatica cathepsin L1, Z-Leu-Arg-MCA fluorescence; inhibition, % at 5.96 µM; hit rate 0.49% among 300,000; AID 1906;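 active = inhibition above the mean of all tested compounds plus 3 SD, set per screening campaign, cut at about 17% in these data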
PAD4 FP inh = inhibitors of human PAD4; Q9UM07; recombinant PAD4, RCA probe fluorescence polarization; inhibition, % at 6.36 µM; hit rate 0.41% among 330,000;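 active = percent inhibition above a cutoff equal to the mean of all tested compounds plus 3 SD, cut at about 15% in these data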
Target sequence (Q9UM07 whole entry, looked up): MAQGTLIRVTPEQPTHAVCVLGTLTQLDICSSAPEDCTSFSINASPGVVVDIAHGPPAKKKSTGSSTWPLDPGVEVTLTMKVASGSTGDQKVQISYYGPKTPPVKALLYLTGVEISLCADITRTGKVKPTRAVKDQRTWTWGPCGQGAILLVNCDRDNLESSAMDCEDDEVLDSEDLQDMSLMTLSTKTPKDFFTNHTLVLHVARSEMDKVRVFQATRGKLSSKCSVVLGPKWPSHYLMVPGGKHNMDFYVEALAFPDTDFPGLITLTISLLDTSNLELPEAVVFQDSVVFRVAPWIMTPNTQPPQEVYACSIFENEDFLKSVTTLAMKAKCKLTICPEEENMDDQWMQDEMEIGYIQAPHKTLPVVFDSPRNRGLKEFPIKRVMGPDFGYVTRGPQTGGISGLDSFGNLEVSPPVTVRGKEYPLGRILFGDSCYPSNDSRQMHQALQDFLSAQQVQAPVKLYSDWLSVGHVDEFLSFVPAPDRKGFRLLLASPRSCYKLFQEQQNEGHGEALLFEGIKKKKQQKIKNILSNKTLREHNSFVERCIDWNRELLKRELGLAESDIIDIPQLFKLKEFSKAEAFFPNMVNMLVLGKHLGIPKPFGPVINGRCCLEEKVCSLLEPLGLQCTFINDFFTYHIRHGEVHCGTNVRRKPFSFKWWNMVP
A number is an active result; – = inactive; · = not tested or not shown. In the library only some 1.6% were active in any assay of this set; here they are far more common.

SMILES	TDP2 absorb	GSTO1 inh	HKDC1 inh	UCH37 DUB inh	Fh CTSL1 inh	PAD4 FP inh
COc1ccc2c(c1O)C(=O)c1ccccc1C2=O	·	–	·	·	–	–
S=C(N/N=C/c1ccc(Cl)cc1)N1CCOCC1	–	–	–	·	19	–
O=C(NCCc1ccccc1)c1ccc(=O)oc1	–	–	–	–	–	–
O=C(CSc1nnc(SCc2ccc(Cl)cc2)s1)c1ccc2c(c1)OCO2	–	–	–	22	–	–
O=C(COc1ccccc1Cc1ccccc1)NCCCN1CCOCC1	–	–	–	–	20	–
O=C(NCCc1ccccc1)c1ccc2nc(-c3ccco3)c(-c3ccco3)nc2c1	·	46	–	–	–	–
CC(=NNC(=O)c1nnn(-c2nonc2N)c1-c1ccccc1)c1cccnc1	·	·	·	–	·	·
CN(c1ccccc1)S(=O)(=O)c1cccc(C(=O)NCCc2ccc(O)c(O)c2)c1	–	39	–	–	–	–
Cc1nc2ccccc2c(=O)n1N=Cc1ccccc1OC(F)F	·	·	·	–	·	·
COc1ccc(-c2oc(N=CN3CCCC3)c(C#N)c2-c2ccc(OC)cc2)cc1	·	·	·	–	·	·
CC1(C(=O)NN=Cc2ccccc2)CC1(Br)Br (centres undefined)	·	·	·	–	·	·
C/C(=N\Nc1ccc(C)c(Cl)c1)c1ccncc1	–	–	–	·	18.9	–
O=C(/C=C/c1ccccc1)NNC1=NS(=O)(=O)c2ccccc21	–	–	–	22.5	–	–
Cc1ccc2c(c1C)NC(C(=O)O)C1CC=CC21 (centres undefined)	·	51	38	–	–	–
O=C(c1ccc(Cl)cc1)C(Cn1cncn1)C(Sc1ccccc1)c1ccccc1 (centres undefined)	–	–	–	–	–	–
COc1ccc(C(=O)NN=Cc2ccccn2)cc1OC	·	·	·	–	·	·
S=c1[nH]nc(-c2ccncc2)n1N=Cc1ccccc1Cl	·	·	·	–	·	·
NC1=CC(=O)c2cccc3cccc1c23	·	–	·	·	–	15
O=C(NN=Cc1ccco1)c1cc(-c2ccc(Cl)cc2)n[nH]1	·	·	·	–	·	·
CCc1nnc(NN=Cc2c(F)cccc2Cl)n1N	·	·	·	–	·	·
Brc1cc2c(cc1-c1nc3ccccc3s1)OCO2	–	–	–	–	–	–
O=[N+]([O-])c1ccc(/C=N/n2c(CO)nc3ccccc32)s1	–	37	–	·	–	–
COc1cc(OC)c(/C=C2\C(=O)Nc3ccccc32)c(OC)c1	–	–	–	–	38	–
FC(F)(F)c1ccc(C2Nc3cccc4cccc(c34)N2)cc1	–	·	–	–	·	·
Cc1ccc(Nc2nc(CSc3nnc(-c4cccnc4)n3-c3ccccc3C)cs2)cc1	–	–	–	–	47.1	–
SMILES	TDP2 absorb	GSTO1 inh	HKDC1 inh	UCH37 DUB inh	Fh CTSL1 inh	PAD4 FP inh
Cc1nn(-c2ccccc2)c2c1C1(C(=O)N(C)c3ccccc31)C(C#N)=C(N)O2 (centres undefined)	–	37	–	–	–	–
O=C(c1ccccc1O)N1CCOCC1	–	–	–	–	–	–
CNc1oc(Cc2ccccc2)nc1S(=O)(=O)c1ccccc1	·	–	–	–	22.5	–
CCc1onc(C)c1C(=O)Nc1ccc2c(c1)OCO2	–	–	–	–	19	–
CCOC(=O)c1c(-c2ccco2)csc1NC(=O)COC(=O)c1cnc(C)cn1	–	–	–	–	31	–
O=C(NN=Cc1ccccc1)NC1CCCCC1	·	·	·	–	·	·
Cc1ccc(S(=O)(=O)CNC(=S)c2cccc(Cl)c2)cc1	–	38	–	–	–	–
C[C@H](NC(=O)c1ccccc1Cl)C(=O)OC(C(=O)Nc1cc(C(F)(F)F)ccc1Cl)c1ccccc1 (some centres undefined)	–	–	–	–	–	–
O=C(/C=C1\NC2(CCCC2)Cc2ccccc21)C(=O)NN=Cc1ccc(O)c(O)c1	·	·	·	–	·	·
COc1cc(C=N/N=C2/NC(=O)C(CC(=O)O)S2)ccc1OCc1ccc(Cl)cc1 (centres undefined)	·	·	·	–	·	·
O=[N+]([O-])c1ccc(-c2nnc(S)n2-c2ccccc2)cc1	·	–	·	·	–	–
Cc1ccc(C(=O)NN=C/C=C/c2ccccc2)o1	·	·	·	21	·	·
Cc1ccc(NC(=O)CNC(=O)c2ccc3c(c2)OCO3)nc1	–	–	–	–	–	–
C=CCOc1c(Cl)cc(C=NO)cc1OC	·	·	·	–	·	·
CCN(CCO)c1nc(SC)nc2c1sc1nc(-c3ccco3)c3c(c12)CCC3	·	–	–	·	18	–
Cn1c(=O)[nH]c(=O)c2c1nc(SCCC(=O)O)n2Cc1cccc(Br)c1	–	–	–	·	–	–
O=C(NN=Cc1ccccn1)C1COc2cc3ccccc3cc2O1 (centres undefined)	·	·	·	–	·	·
Cc1ccccc1C(=O)Nc1ccc(C(=O)NN=Cc2ccc(F)cc2)cc1	·	·	·	–	·	·
CC(C)OC(=O)CSc1nnc(-c2ccc(Cl)cc2Cl)o1	–	–	–	–	21	–
O=C(NN1C(=O)/C(=C/c2ccc(O)c(O)c2)SC1=S)c1ccccc1	–	–	–	·	33.6	–
OCC(O)C=NNc1nc(N2CCCCC2)nc(N2CCCCC2)n1 (centres undefined)	·	·	·	–	·	·
Cc1cc([N+](=O)[O-])nn1Cc1ccc(C(=O)NN=Cc2ccc(N(C)C)cc2)cc1	·	·	·	–	·	·
COc1ccc(-c2[nH]ncc2-c2ccc(Cl)cc2)c(O)c1	–	–	–	–	17.3	–
CCc1ccc(N=CC2=C(O)CC(c3ccco3)CC2=O)cc1 (centres undefined)	–	–	–	–	17	–
O=C(Nc1nc2c(s1)CCCC2)Oc1ccccc1	–	–	–	–	28	–
SMILES	TDP2 absorb	GSTO1 inh	HKDC1 inh	UCH37 DUB inh	Fh CTSL1 inh	PAD4 FP inh
Cc1ccc(-n2nc(C)c3c2OC(N)=C(C#N)C3c2ccncc2)cc1 (centres undefined)	–	–	–	–	–	–
O=C(NN=Cc1coc2ccccc2c1=O)c1cn(-c2ccccc2)nc1-c1ccc(F)cc1	·	·	·	–	·	·
OCCOCCn1c(C(CO)Nc2nc(-c3cccc(Br)c3)cs2)nc2ccccc21 (centres undefined)	–	–	–	–	–	–
CCOC(=O)c1cc(-c2ccc(/C=N\n3cnnc3)o2)ccc1Cl	–	–	–	·	–	–
Cc1ccc(-n2nnnc2Sc2nc([N+](=O)[O-])nn2C)cc1C	–	–	–	20.1	–	–
CC(=O)NN=Cc1cc2c(cc1[N+](=O)[O-])OCO2	·	·	·	–	·	·
CCOC(=O)C(C)(C)N(Cc1ccc(Cl)cc1)S(=O)(=O)c1ccc(Cl)c([N+](=O)[O-])c1	·	65	·	–	–	–
NC(=S)N/N=C1\CCSc2ccc(Cl)cc21	–	–	–	·	26	–
O=C(CCC(=O)NC1CCCCC1)NN=Cc1ccncc1	·	·	·	–	·	·
